{"source": "ChEMBL document CHEMBL4014261", "about": "“Design, Synthesis, and Antimicrobial Evaluation of a Novel Bone-Targeting Bisphosphonate-Ciprofloxacin Conjugate for the Treatment of Osteomyelitis Biofilms” (J Med Chem, 2017)", "key": {"[1]": {"system": "Staphylococcus aureus", "assay": "Antibacterial activity against methicillin-sensitive Staphylococcus aureus isolate 4 planktonic cells after 24 hrs by microdilution assay", "assay_type": "functional", "settings": "isolate 4, 24 h", "summary_of_the_method": "(§1)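 Planktonic cells at 1 × 10^5 CFU/mL were exposed to compound, and A580 was read at 0 h and after 24 h at 37 °C with shaking. Controls were medium plus microbes, with 1% (v/v) DMSO where the solvent was used. Relative cell number was calculated against the control. Results were confirmed by subculture in fresh medium (48 h, 37 °C) and plating. Conjugate concentrations were expressed as parent-antibiotic equivalents.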"}, "[2]": {"system": "Staphylococcus aureus", "assay": "Antibiofilm activity against Staphylococcus aureus ATCC 6538 assessed as CFU counts at 200 ug/mL pretreated with HA for 24 hrs followed by organism inoculation measured after 24 hrs (reference value: 4.5 x 10^10CFU)", "assay_type": "functional"}, "[3]": {"system": "Staphylococcus aureus", "assay": "Antibiofilm activity against Staphylococcus aureus ATCC 6538 assessed as CFU counts at 400 ug/mL pretreated with HA for 24 hrs followed by organism inoculation measured after 24 hrs (reference value: 4.5 x 10^10CFU)", "assay_type": "functional"}, "[4]": {"system": "Staphylococcus aureus", "assay": "Antibiofilm activity against Staphylococcus aureus ATCC 6538 assessed as reduction in bacterial adherence to HA at 0.24 to 7.8 ug/ml pretreated with HA for 24 hrs followed by organism inoculation measured after 24 hrs", "assay_type": "functional", "summary_of_the_method": "(§2)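 HA spherules (final 10 mg/mL) in TSB were preincubated 24 h at 37 °C with shaking with compound (final 0.12–250 mg/L), then pelleted and the supernatant discarded. They were inoculated with 1 mL S. aureus at 10^5 CFU/mL. A580 was read at 0 and 24 h (37 °C, shaking) against controls without spherules and spherules without compound; spherules were also plated for CFU.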"}, "[5]": {"system": "Staphylococcus aureus", "assay": "Bactericidal activity against Staphylococcus aureus ATCC 6538 biofilm using hydroxyapatite as substrate assessed as reduction in colony forming units after 24 hrs", "assay_type": "functional", "summary_of_the_method": "(§3)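 Biofilms were started from a 1 McFarland suspension, allowed to adhere 4 h at 37 °C on HA discs or polystyrene well bottoms, then rinsed. They were exposed 24 h at 37 °C to TSB containing 0.24–125 mg/L compound. Cells were detached in 0.5% saponin by 1 min vortexing, serially diluted and plated on Columbia (S. aureus) or MacConkey (P. aeruginosa) agar, 37 °C, 24 h. Read-out was mean CFU/mm² ± SEM; HA area was measured by X-ray tomography.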"}, "[6]": {"system": "Staphylococcus aureus", "assay": "Antibiofilm activity against Staphylococcus aureus ATCC 6538 assessed as reduction in bacterial adherence to HA at 15.6 to 250 ug/ml pretreated with HA for 24 hrs followed by organism inoculation measured after 24 hrs", "assay_type": "functional", "summary_of_the_method": "as §2"}, "[7]": {"system": "Staphylococcus aureus", "assay": "Bactericidal activity against methicillin-sensitive Staphylococcus aureus ATCC 6538 planktonic cells assessed as reduction in bacterial growth at 31.25 ug/ml up to 1 hr by time kill assay relative to control", "assay_type": "functional", "parameters": "scale not given: the % may be the effect or the level left", "summary_of_the_method": "(§4)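 Time-kill per CLSI on planktonic cultures, set up as the microdilution assay: 1 × 10^5 CFU/mL, 37 °C with shaking. A580 is read at 0, 1, 2, 4, 8, 16 and 24 h, and growth is expressed relative to untreated medium + microbes control. Concentrations are parent-antibiotic equivalents.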"}, "[8]": {"system": "Hydroxyapatite", "assay": "Binding affinity to Hydroxyapatite at 1.95 to 250 ug/mL up to 24 hrs by spectroscopic analysis", "summary_of_the_method": "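HA spherules (final 10 mg/mL) in TSB were mixed with compound (final 0.24–250 mg/L). Absorbance at 275 nm was read at 0 h and after 24 h at 37 °C with shaking, and relative compound concentration was derived by comparing the two readings.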"}, "[9]": {"system": "Staphylococcus aureus", "assay": "Antibacterial activity against methicillin-sensitive Staphylococcus aureus isolate 1 planktonic cells after 24 hrs by microdilution assay", "assay_type": "functional", "settings": "isolate 1, 24 h", "summary_of_the_method": "as §1"}, "[10]": {"system": "Staphylococcus aureus", "assay": "Potency index, ratio of ciprofloxacin bactericidal concentration to compound bactericidal concentration for Staphylococcus aureus ATCC 6538", "assay_type": "functional"}, "[11]": {"system": "Staphylococcus aureus", "assay": "Bactericidal activity against methicillin-susceptible Staphylococcus aureus ATCC 6538 planktonic cells assessed as reduction in bacterial growth at 15.6 ug/ml after 2 hrs by time kill assay"}, "[12]": {"system": "Staphylococcus aureus", "assay": "Antibacterial activity against methicillin-sensitive Staphylococcus aureus ATCC 6538 planktonic cells after 24 hrs by microdilution assay", "assay_type": "functional", "settings": "ATCC 6538, 24 h", "summary_of_the_method": "as §1"}, "[13]": {"system": "Pseudomonas aeruginosa", "assay": "Bactericidal activity against Pseudomonas aeruginosa ATCC 15442 biofilm using hydroxyapatite as substrate assessed as reduction in colony forming units at 50 ug/ml at pH 4.8 to 7.4 after 24 hrs", "assay_type": "functional"}, "[14]": {"system": "Staphylococcus aureus", "assay": "Antibacterial activity against methicillin-sensitive Staphylococcus aureus ATCC 6538 planktonic cells at pH 5 after 24 hrs by microdilution method", "assay_type": "functional", "settings": "ATCC 6538, 24 h", "summary_of_the_method": "(§5)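 Planktonic ATCC 6538 was tested by microdilution in medium adjusted to pH 5 or pH 7.4 with KOH or HCl, with pH checked by universal indicator. MIC50 was determined at each pH.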"}, "[15]": {"system": "Staphylococcus aureus", "assay": "Antibacterial activity against methicillin-sensitive Staphylococcus aureus ATCC 6538 planktonic cells at pH 7.4 after 24 hrs by microdilution method", "assay_type": "functional", "settings": "ATCC 6538, 24 h", "summary_of_the_method": "as §5"}, "[16]": {"system": "Aggregatibacter actinomycetemcomitans", "assay": "Antibiofilm activity against Aggregatibacter actinomycetemcomitans infected in jawbone peri-implant osteomyelitis Sprague-Dawley rat model assessed as reduction in bacterial count in bone at 10 mg/kg, ip single dose measured after 1 week post pharmacotherapy", "assay_type": "functional", "parameters": "scale not given: the % may be the effect or the level left", "summary_of_the_method": "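Rats carried two titanium implants each, preinoculated with A. actinomycetemcomitans D7S-1 biofilm (10^9 CFU), placed bilaterally in palatal bone. One week after surgery, randomized groups received i.p. doses in sterile saline; the negative control was endotoxin-free saline. One week after treatment, 1 cm² peri-implant tissue and bone were homogenized in 0.5% saponin, serially diluted 10-fold and spread-plated on modified TSB (37 °C, 5% CO2, 48 h). Read-out was CFU/g and mean log10 reduction; analysts were blinded.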"}, "[17]": {"system": "Staphylococcus aureus", "assay": "Bactericidal activity against methicillin-resistant Staphylococcus aureus MR4-CIPS planktonic cells assessed as reduction in bacterial growth at 7.8 ug/ml after 24 hrs by time kill assay relative to control", "assay_type": "functional", "parameters": "scale not given: the % may be the effect or the level left", "summary_of_the_method": "as §4"}, "[18]": {"system": "Staphylococcus aureus", "assay": "Antibiofilm activity against Staphylococcus aureus ATCC 6538 assessed as CFU counts at 5 ug/mL pretreated with HA for 24 hrs followed by organism inoculation measured after 24 hrs (reference value: 4.5 x 10^10CFU)", "assay_type": "functional", "summary_of_the_method": "(§6)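 HA discs were soaked 24 h at 37 °C in 2 mL compound solution, with DMSO or phosphate-buffer controls, then rinsed 3× with sterile water. Discs were inoculated with 2 mL of 0.5 McFarland S. aureus ATCC 6538 for biofilm formation. Biofilm CFU were counted after 24 h growth.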"}, "[19]": {"system": "Staphylococcus aureus", "assay": "Antibiofilm activity against Staphylococcus aureus ATCC 6538 assessed as CFU counts at 50 ug/mL pretreated with HA for 24 hrs followed by organism inoculation measured after 24 hrs (reference value: 4.5 x 10^10CFU)", "assay_type": "functional", "summary_of_the_method": "as §6"}, "[20]": {"system": "Pseudomonas aeruginosa", "assay": "Bactericidal activity against Pseudomonas aeruginosa ATCC 15442 biofilm using polystyrene as substrate assessed as reduction in colony forming units at 0.24 to 125 ug/ml after 24 hrs", "assay_type": "functional", "summary_of_the_method": "as §3"}}, "note": "The source made the active and inactive calls. The calls are words filed in the database; no cut-off is given here."}
{"smiles": "O=C(O)c1cn(C2CC2)c2cc(N3CCN(C(=O)Oc4ccc(CC(P(=O)(O)O)P(=O)(O)O)cc4)CC3)c(F)cc2c1=O", "values": [{"measurement": "MIC", "setting": "[1]", "result": 3.9, "unit": "µg/mL"}, {"measurement": "Activity", "setting": "[2]", "result": "Active"}, {"measurement": "Activity", "setting": "[3]", "result": "Active"}, {"measurement": "Activity", "setting": "[4]", "result": "Active"}, {"measurement": "MBIC50", "setting": "[5]", "result": 16, "unit": "µg/mL"}, {"measurement": "MBIC90", "setting": "[5]", "result": 100, "unit": "µg/mL"}, {"measurement": "Activity", "setting": "[6]", "result": "Active"}, {"measurement": "Activity", "setting": "[7]", "result": 100, "unit": "%"}, {"measurement": "Activity", "setting": "[8]", "result": "Active"}, {"measurement": "MIC", "setting": "[9]", "result": 3.9, "unit": "µg/mL"}, {"measurement": "Ratio", "setting": "[10]", "result": 20}, {"measurement": "Activity", "setting": "[11]", "result": "Active"}, {"measurement": "MIC", "setting": "[12]", "result": 31.2, "unit": "µg/mL"}, {"measurement": "Activity", "setting": "[13]", "result": "Active"}, {"measurement": "MIC50", "setting": "[14]", "result": 7.81, "unit": "µg/mL"}, {"measurement": "MIC90", "setting": "[14]", "result": 31.2, "unit": "µg/mL"}, {"measurement": "MIC50", "setting": "[15]", "result": 15.6, "unit": "µg/mL"}, {"measurement": "MIC90", "setting": "[15]", "result": 31.2, "unit": "µg/mL"}, {"measurement": "Activity", "setting": "[16]", "result": 99, "unit": "%"}, {"measurement": "Activity", "setting": "[17]", "result": 50, "unit": "%"}, {"measurement": "Activity", "setting": "[18]", "result": 3.3, "unit": "×10⁹ CFU"}, {"measurement": "Activity", "setting": "[19]", "result": "Active"}, {"measurement": "Activity", "setting": "[20]", "result": "inactive"}]}
